Data published in ChEMBL document CHEMBL3588757, “Structure-based design, synthesis and biological testing of piperazine-linked bis-epipodophyllotoxin etoposide analogs” (Bioorg Med Chem, 2015).

Tests used:
Type in all cases: functional
UACC-62 [1] = experiment: Cytotoxicity against human UACC62 cells assessed as cell growth at 0.5 uM by SRB assay; conditions: read-out: Activity
CCRF-CEM = experiment: Cytotoxicity against human CCRF-CEM cells assessed as cell growth at 0.05 uM by SRB assay; conditions: read-out: Activity
HCT-116 [2] = experiment: Cytotoxicity against human HCT116 cells assessed as cell growth at 0.05 uM by SRB assay; conditions: read-out: Activity
Outline: (§1)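 Measured in the NCI-60 human tumour cell line panel using five-dose testing. Growth was recorded at each dose for each cell line, and a GI50 was derived for each line.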

SK-MEL-28 = experiment: Cytotoxicity against human SK-MEL-28 cells assessed as cell growth at 5 uM by SRB assay; conditions: read-out: Activity
SF-295 = experiment: Cytotoxicity against human SF295 cells assessed as cell growth at 0.005 uM by SRB assay; conditions: read-out: Activity
SK-OV-3 [3] = experiment: Cytotoxicity against human SKOV3 cells assessed as cell growth at 5 uM by SRB assay; conditions: read-out: Activity
IGROV-1 = experiment: Cytotoxicity against human IGROV1 cells assessed as cell growth at 0.05 uM by SRB assay; conditions: read-out: Activity; outline: as §1
PC-3 [4] = experiment: Cytotoxicity against human PC3 cells assessed as cell growth at 5 uM by SRB assay; conditions: read-out: Activity
786-0 [5] = experiment: Cytotoxicity against human 786-0 cells assessed as cell growth at 50 uM by SRB assay; conditions: read-out: Activity
KM12 = experiment: Cytotoxicity against human KM12 cells assessed as cell growth at 50 uM by SRB assay; conditions: read-out: Activity
HCT-116 [6] = experiment: Cytotoxicity against human HCT116 cells by SRB assay; outline: as §1
HCT-116 [7] = experiment: Cytotoxicity against human HCT116 cells assessed as cell growth at 0.005 uM by SRB assay; conditions: read-out: Activity; outline: as §1
HOP-92 [8] = experiment: Cytotoxicity against human HOP92 cells assessed as cell growth at 0.5 uM by SRB assay; conditions: read-out: Activity; outline: as §1
RPMI-8226 [9] = experiment: Cytotoxicity against human RPMI8226 cells assessed as cell growth at 5 uM by SRB assay; conditions: read-out: Activity
SK-OV-3 [10] = experiment: Cytotoxicity against human SKOV3 cells assessed as cell growth at 0.05 uM by SRB assay; conditions: read-out: Activity
SNB-75 = experiment: Cytotoxicity against human SNB75 cells assessed as cell growth at 0.005 uM by SRB assay; conditions: read-out: Activity
NCI-H522 [11] = experiment: Cytotoxicity against human NCI-H522 cells by SRB assay
Outline: (§2)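 NCI-60 panel screen; 5-dose testing giving GI50 per cell line, plus a single 10 µM one-dose test. Method details not given beyond the NCI screen.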

HCT-116 [12] = experiment: Cytotoxicity against human HCT116 cells assessed as cell growth at 50 uM by SRB assay; conditions: read-out: Activity; outline: as §1
RPMI-8226 [13] = experiment: Cytotoxicity against human RPMI8226 cells assessed as cell growth at 0.005 uM by SRB assay; conditions: read-out: Activity
A549 = experiment: Cytotoxicity against human A549/ATCC cells assessed as cell growth at 0.05 uM by SRB assay; conditions: read-out: Activity
A498 [14] = experiment: Cytotoxicity against human A498 cells assessed as cell growth at 0.05 uM by SRB assay; conditions: read-out: Activity
PC-3 [15] = experiment: Cytotoxicity against human PC3 cells assessed as cell growth at 0.005 uM by SRB assay; conditions: read-out: Activity
SK-OV-3 [16] = experiment: Cytotoxicity against human SKOV3 cells by SRB assay; outline: as §2
HOP-92 [17] = experiment: Cytotoxicity against human HOP92 cells assessed as cell growth at 0.005 uM by SRB assay; conditions: read-out: Activity; outline: as §1
CAKI-1 = experiment: Cytotoxicity against human Caki1 cells assessed as cell growth at 5 uM by SRB assay; conditions: read-out: Activity
786-0 [18] = experiment: Cytotoxicity against human 786-0 cells by SRB assay
T47D = experiment: Cytotoxicity against human T47D cells assessed as cell growth at 0.5 uM by SRB assay; conditions: read-out: Activity
A498 [19] = experiment: Cytotoxicity against human A498 cells by SRB assay
MOLT-4 = experiment: Cytotoxicity against human MOLT4 cells assessed as cell growth at 0.005 uM by SRB assay; conditions: read-out: Activity
NCI-H226 [20] = experiment: Cytotoxicity against human NCI-H226 cells assessed as cell growth at 50 uM by SRB assay; conditions: read-out: Activity
SK-MEL-5 = experiment: Cytotoxicity against human SK-MEL-5 cells assessed as cell growth at 5 uM by SRB assay; conditions: read-out: Activity
NCI-H460 = experiment: Cytotoxicity against human NCI-H460 cells assessed as cell growth at 0.005 uM by SRB assay; conditions: read-out: Activity
NCI-H226 [21] = experiment: Cytotoxicity against human NCI-H226 cells assessed as cell growth at 0.005 uM by SRB assay; conditions: read-out: Activity
OVCAR-5 = experiment: Cytotoxicity against human OVCAR5 cells assessed as cell growth at 50 uM by SRB assay; conditions: read-out: Activity
HOP-62 = experiment: Cytotoxicity against human HOP62 cells assessed as cell growth at 0.005 uM by SRB assay; conditions: read-out: Activity; outline: as §1
U-251 = experiment: Cytotoxicity against human U251 cells assessed as cell growth at 50 uM by SRB assay; conditions: read-out: Activity
MDA-MB-435 = experiment: Cytotoxicity against human MDA-MB-435 cells by SRB assay; outline: as §2
MDA-MB-231 = experiment: Cytotoxicity against human MDA-MB-231/ATCC cells by SRB assay; outline: as §2
UACC-62 [22] = experiment: Cytotoxicity against human UACC62 cells assessed as cell growth at 0.005 uM by SRB assay; conditions: read-out: Activity
NCI-H522 [23] = experiment: Cytotoxicity against human NCI-H522 cells assessed as cell growth at 0.05 uM by SRB assay; conditions: read-out: Activity
MCF7 = experiment: Cytotoxicity against human MCF7 cells assessed as cell growth at 50 uM by SRB assay; conditions: read-out: Activity
SN12C = experiment: Cytotoxicity against human SN12C cells assessed as cell growth at 0.005 uM by SRB assay; conditions: read-out: Activity
NCI-H522 [24] = experiment: Cytotoxicity against human NCI-H522 cells assessed as cell growth at 5 uM by SRB assay; conditions: read-out: Activity
[25] = read-out: LC50 (the source's name)
[26] = read-out: pLC50 (the source's name) (converted)

SMILES: COc1cc([C@@H]2c3cc4c(cc3[C@@H](NC(=O)CN3CCN(CCCCCCN5CCN(CC(=O)N[C@@H]6c7cc8c(cc7[C@@H](c7cc(OC)c(O)c(OC)c7)[C@H]7C(=O)OC[C@@H]76)OCO8)CC5)CC3)[C@H]3COC(=O)[C@H]23)OCO4)cc(OC)c1O
- growth at 0.5 µM (UACC-62 [1]): 70%
- growth at 0.05 µM (CCRF-CEM): 95%
- growth at 0.05 µM (HCT-116 [2]): 98%
- growth at 5 µM (SK-MEL-28): 56%
- growth at 0.005 µM (SF-295): 90%
- growth at 5 µM (SK-OV-3 [3]): 44%
- growth at 0.05 µM (IGROV-1): 105%
- growth at 5 µM (PC-3 [4]): 54%
- growth at 50 µM (786-0 [5]): -10%
- growth at 50 µM (KM12): 10%
- GI50 (HCT-116 [6]; read-out: GI50): 1.63 µM
- CC50 (HCT-116 [6]; [25]): > 50 µM
- TGI (HCT-116 [6]; read-out: TGI): > 50 µM
- GI50 (HCT-116 [6]; read-out: pGI50 (converted)): 1.62 µM
- CC50 (HCT-116 [6]; [26]): > 50.1 µM
- TGI (HCT-116 [6]; read-out: pTGI (converted)): > 50.1 µM
- growth at 0.005 µM (HCT-116 [7]): 93%
- growth at 0.5 µM (HOP-92 [8]): 69%
- growth at 5 µM (RPMI-8226 [9]): -1%
- growth at 0.05 µM (SK-OV-3 [10]): 107%
- growth at 0.005 µM (SNB-75): 75%
- GI50 (NCI-H522 [11]; read-out: GI50): 5.13 µM
- CC50 (NCI-H522 [11]; [25]): > 50 µM
- TGI (NCI-H522 [11]; read-out: TGI): 28.8 µM
- GI50 (NCI-H522 [11]; read-out: pGI50 (converted)): 5.13 µM
- CC50 (NCI-H522 [11]; [26]): > 50.1 µM
- TGI (NCI-H522 [11]; read-out: pTGI (converted)): 28.8 µM
- growth at 50 µM (HCT-116 [12]): 2%
- growth at 0.005 µM (RPMI-8226 [13]): 102%
- growth at 0.05 µM (A549): 89%
- growth at 0.05 µM (A498 [14]): 96%
- growth at 0.005 µM (PC-3 [15]): 93%
- GI50 (SK-OV-3 [16]; read-out: GI50): 3.87 µM
- CC50 (SK-OV-3 [16]; [25]): > 50 µM
- TGI (SK-OV-3 [16]; read-out: TGI): > 50 µM
- GI50 (SK-OV-3 [16]; read-out: pGI50 (converted)): 3.89 µM
- CC50 (SK-OV-3 [16]; [26]): > 50.1 µM
- TGI (SK-OV-3 [16]; read-out: pTGI (converted)): > 50.1 µM
- growth at 0.005 µM (HOP-92 [17]): 88%
- growth at 5 µM (CAKI-1): 80%
- GI50 (786-0 [18]; read-out: GI50): 2.86 µM
- CC50 (786-0 [18]; [25]): > 50 µM
- TGI (786-0 [18]; read-out: TGI): 31.7 µM
- GI50 (786-0 [18]; read-out: pGI50 (converted)): 2.88 µM
- CC50 (786-0 [18]; [26]): > 50.1 µM
- TGI (786-0 [18]; read-out: pTGI (converted)): 31.6 µM
- growth at 0.5 µM (T47D): 79%
- GI50 (A498 [19]; read-out: GI50): 5.74 µM
- CC50 (A498 [19]; [25]): > 50 µM
- TGI (A498 [19]; read-out: TGI): 35.2 µM
- GI50 (A498 [19]; read-out: pGI50 (converted)): 5.75 µM
- CC50 (A498 [19]; [26]): > 50.1 µM
- TGI (A498 [19]; read-out: pTGI (converted)): 35.5 µM
- growth at 0.005 µM (MOLT-4): 108%
- growth at 50 µM (NCI-H226 [20]): -2%
- growth at 5 µM (SK-MEL-5): 57%
- growth at 0.005 µM (NCI-H460): 100%
- growth at 0.005 µM (NCI-H226 [21]): 92%
- growth at 50 µM (OVCAR-5): 10%
- growth at 0.005 µM (HOP-62): 95%
- growth at 50 µM (U-251): -10%
- GI50 (MDA-MB-435; read-out: GI50): 7.52 µM
- CC50 (MDA-MB-435; [25]): > 50 µM
- TGI (MDA-MB-435; read-out: TGI): > 50 µM
- GI50 (MDA-MB-435; read-out: pGI50 (converted)): 7.59 µM
- CC50 (MDA-MB-435; [26]): > 50.1 µM
- TGI (MDA-MB-435; read-out: pTGI (converted)): > 50.1 µM
- GI50 (MDA-MB-231; read-out: GI50): 13.6 µM
- CC50 (MDA-MB-231; [25]): > 50 µM
- TGI (MDA-MB-231; read-out: TGI): > 50 µM
- GI50 (MDA-MB-231; read-out: pGI50 (converted)): 13.5 µM
- CC50 (MDA-MB-231; [26]): > 50.1 µM
- TGI (MDA-MB-231; read-out: pTGI (converted)): > 50.1 µM
- growth at 0.005 µM (UACC-62 [22]): 97%
- growth at 0.05 µM (NCI-H522 [23]): 99%
- growth at 50 µM (MCF7): 7%
- growth at 0.005 µM (SN12C): 96%
- growth at 5 µM (NCI-H522 [24]): 51%
